In ChEMBL document CHEMBL4038284, “Synthesis of novel quinoline-based 4,5-dihydro-1H-pyrazoles as potential anticancer, antifungal, antibacterial and antiprotozoal agents” (Eur J Med Chem, 2017):

Assays:
Format in all cases: functional
RPMI-8226 = experiment: Growth inhibition of human RPMI8226 cells incubated for 48 hrs by sulforhodamine B assay; details: RPMI-8226, 48 h
Procedure, shortened: (§1)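 NCI 60-line screen. Cells in RPMI-1640 with 5% FBS and 2 mM L-glutamine, preincubated 24 h, then time-zero plates TCA-fixed. Compounds from DMSO stocks given at five final concentrations (100, 10, 1.0, 0.1, 0.01 µM) for 48 h at 37 °C, 5% CO2. Cells fixed with 10% TCA, SRB-stained, read at 515 nm. GI50 is the concentration giving 50% lower net protein increase versus control.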

MCF7 = experiment: Growth inhibition of human MCF7 cells incubated for 48 hrs by sulforhodamine B assay; details: MCF7, 48 h; procedure, shortened: as §1
SK-MEL-28 = experiment: Growth inhibition of human SK-MEL-28 cells incubated for 48 hrs by sulforhodamine B assay; details: SK-MEL-28, 48 h
Procedure, shortened: (§2)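 NCI-60 panel cells grown in RPMI-1640 with 5% FBS and 2 mM L-glutamine, preincubated 24 h at 37 °C/5% CO2. Time-zero plates were TCA-fixed at compound addition. DMSO stocks were diluted in medium and tested at five final concentrations (100, 10, 1.0, 0.1, 0.01 µM) for 48 h. Cells were TCA-fixed, stained with SRB and read at 515 nm. GI50 = 50% lower net protein increase versus control.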

PC-3 = experiment: Growth inhibition of human PC3 cells incubated for 48 hrs by sulforhodamine B assay; details: PC-3, 48 h
Procedure, shortened: (§3)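 Five-dose NCI SRB assay at 100, 10, 1.0, 0.1 and 0.01 μM for 48 h at 37 °C, 5% CO2. Medium was RPMI-1640 with 5% FBS and 2 mM glutamine. Time-zero plates were TCA-fixed at compound addition, A515 read after SRB staining. GI50 was solved from [(Ti−Tz)/(C−Tz)]×100 = 50. Values beyond the tested range are given as > or <.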

UACC-62 = experiment: Growth inhibition of human UACC62 cells incubated for 48 hrs by sulforhodamine B assay; details: UACC-62, 48 h; procedure, shortened: as §1
MDA-MB-435 = experiment: Growth inhibition of human MDA-MB-435 cells incubated for 48 hrs by sulforhodamine B assay; details: MDA-MB-435, 48 h; procedure, shortened: as §3
RXF 393 = experiment: Growth inhibition of human RXF393 cells incubated for 48 hrs by sulforhodamine B assay; details: RXF 393, 48 h; procedure, shortened: as §3
MDA-MB-231 = experiment: Growth inhibition of human MDA-MB-231 cells incubated for 48 hrs by sulforhodamine B assay; details: MDA-MB-231, 48 h; procedure, shortened: as §3
NCI-H322M = experiment: Growth inhibition of human NCI-H322M cells incubated for 48 hrs by sulforhodamine B assay; procedure, shortened: as §3
HCT-15 = experiment: Growth inhibition of human HCT15 cells incubated for 48 hrs by sulforhodamine B assay; details: HCT-15, 48 h, read-out: LC50 (the source's name); procedure, shortened: as §1
MDA-MB-468 = experiment: Growth inhibition of human MDA-MB-468 cells incubated for 48 hrs by sulforhodamine B assay; details: MDA-MB-468, 48 h; procedure, shortened: as §3
SF-539 = experiment: Growth inhibition of human SF539 cells incubated for 48 hrs by sulforhodamine B assay; details: SF-539, 48 h; procedure, shortened: as §2
UACC-257 = experiment: Growth inhibition of human UACC257 cells incubated for 48 hrs by sulforhodamine B assay; details: UACC-257, 48 h; procedure, shortened: as §2
IGROV-1 = experiment: Growth inhibition of human IGROV1 cells incubated for 48 hrs by sulforhodamine B assay; details: IGROV-1, 48 h; procedure, shortened: as §1
UO-31 = experiment: Growth inhibition of human UO31 cells incubated for 48 hrs by sulforhodamine B assay; details: UO-31, 48 h; procedure, shortened: as §2
HL-60(TB) = experiment: Growth inhibition of human HL-60(TB) cells incubated for 48 hrs by sulforhodamine B assay; details: HL-60, 48 h; procedure, shortened: as §1
DU-145 = experiment: Growth inhibition of human DU145 cells incubated for 48 hrs by sulforhodamine B assay; details: DU-145, 48 h
Procedure, shortened: (§4)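 NCI five-dose SRB assay (100, 10, 1.0, 0.1, 0.01 µM) with 48 h exposure in RPMI-1640 with 5% FBS and 2 mM L-glutamine. Cells fixed with TCA and stained with SRB, read at 515 nm. GI50 is the concentration where [(Ti−Tz)/(C−Tz)]×100 = 50.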

NCI-H460 = experiment: Growth inhibition of human NCI-H460 cells incubated for 48 hrs by sulforhodamine B assay; details: NCI-H460, 48 h; procedure, shortened: as §3
TK-10 = experiment: Growth inhibition of human TK10 cells incubated for 48 hrs by sulforhodamine B assay; details: TK-10, 48 h; procedure, shortened: as §1
U-251 = experiment: Growth inhibition of human U251 cells incubated for 48 hrs by sulforhodamine B assay; details: U-251, 48 h; procedure, shortened: as §2
LOX IMVI = experiment: Growth inhibition of human LOXIMVI cells incubated for 48 hrs by sulforhodamine B assay; procedure, shortened: as §3
OVCAR-8 = experiment: Growth inhibition of human OVCAR8 cells incubated for 48 hrs by sulforhodamine B assay; details: OVCAR-8, 48 h; procedure, shortened: as §3
SNB-75 = experiment: Growth inhibition of human SNB75 cells incubated for 48 hrs by sulforhodamine B assay; details: SNB-75, 48 h; procedure, shortened: as §1
OVCAR-5 = experiment: Growth inhibition of human OVCAR5 cells incubated for 48 hrs by sulforhodamine B assay; details: OVCAR-5, 48 h; procedure, shortened: as §1
NCI-H23 = experiment: Growth inhibition of human NCI-H23 cells incubated for 48 hrs by sulforhodamine B assay; details: NCI-H23, 48 h; procedure, shortened: as §3
NCI-H522 = experiment: Growth inhibition of human NCI-H522 cells incubated for 48 hrs by sulforhodamine B assay; details: NCI-H522, 48 h; procedure, shortened: as §1
A549 = experiment: Growth inhibition of human A549/ATCC cells incubated for 48 hrs by sulforhodamine B assay; details: A549, 48 h; procedure, shortened: as §1
SF-268 = experiment: Growth inhibition of human SF268 cells incubated for 48 hrs by sulforhodamine B assay; details: SF-268, 48 h; procedure, shortened: as §3
EKVX = experiment: Growth inhibition of human EKVX cells incubated for 48 hrs by sulforhodamine B assay; procedure, shortened: as §4
NCI/ADR-RES = experiment: Growth inhibition of human NCI/ADR-RES cells incubated for 48 hrs by sulforhodamine B assay; details: read-out: LC50 (the source's name); procedure, shortened: as §1
[1] = read-out: LC50 (the source's name)

How did the GI50 (RPMI-8226) turn out when `COc1cccc2c1C(=O)c1c(O)c3c(c(O)c1C2=O)C[C@@](O)(C(=O)CO)C[C@@H]3O[C@H]1C[C@H](N)[C@H](O)[C@H](C)O1` [DOXORUBICIN] was run?
The GI50 was 80 nM.

What about the CC50 (RPMI-8226; [1]) of the same compound?
The CC50 was 100000 nM.

And the GI50 (MCF7)?
The GI50 was 40 nM.

What about the CC50 (MCF7; [1]) of the same compound?
The CC50 was 64100 nM.

And the GI50 (SK-MEL-28)?
Its GI50 is 210 nM.

What about the GI50 (PC-3) of the same compound?
Its GI50 is 320 nM.

And the GI50 (UACC-62)?
Its GI50 is 140 nM.

What about the CC50 (UACC-62; [1]) of the same compound?
The CC50 was 1310 nM.

And the GI50 (MDA-MB-435)?
Its GI50 is 250 nM.

What about the GI50 (RXF 393) of the same compound?
Its GI50 is 100 nM.

And the GI50 (MDA-MB-231)?
Its GI50 is 510 nM.

And the GI50 (NCI-H322M)?
Its GI50 is 540 nM.

What about the CC50 (HCT-15) of the same compound?
The CC50 was 100000 nM.

What about the GI50 (MDA-MB-468) of the same compound?
Its GI50 is 50 nM.

What about the GI50 (SF-539) of the same compound?
The GI50 was 120 nM.

What about the GI50 (UACC-257) of the same compound?
Its GI50 is 140 nM.

And the GI50 (IGROV-1)?
The GI50 was 170 nM.

What about the CC50 (IGROV-1; [1]) of the same compound?
The CC50 was 100000 nM.

What about the GI50 (UO-31) of the same compound?
Its GI50 is 490 nM.

And the GI50 (HL-60(TB))?
The GI50 was 120 nM.

And the GI50 (DU-145)?
Its GI50 is 110 nM.

What about the CC50 (DU-145; [1]) of the same compound?
Its CC50 is 100000 nM.

What about the GI50 (NCI-H460) of the same compound?
Its GI50 is 20 nM.

And the GI50 (TK-10)?
Its GI50 is 380 nM.

What about the CC50 (TK-10; [1]) of the same compound?
Its CC50 is 90000 nM.

What about the GI50 (U-251) of the same compound?
The GI50 was 40 nM.

And the GI50 (LOX IMVI)?
The GI50 was 70 nM.

And the GI50 (OVCAR-8)?
The GI50 was 100 nM.

And the GI50 (SNB-75)?
The GI50 was 70 nM.

And the CC50 (SNB-75; [1])?
Its CC50 is 3300 nM.

What about the GI50 (OVCAR-5) of the same compound?
The GI50 was 410 nM.

And the CC50 (OVCAR-5; [1])?
The CC50 was 100000 nM.

And the GI50 (NCI-H23)?
The GI50 was 150 nM.

What about the GI50 (NCI-H522) of the same compound?
Its GI50 is 30 nM.

What about the CC50 (NCI-H522; [1]) of the same compound?
Its CC50 is 2800 nM.

And the GI50 (A549)?
Its GI50 is 60 nM.

What about the GI50 (SF-268) of the same compound?
The GI50 was 100 nM.

What about the GI50 (EKVX) of the same compound?
Its GI50 is 410 nM.

And the CC50 (NCI/ADR-RES)?
Its CC50 is 100000 nM.
